Assay results from ChEMBL document CHEMBL3739379, “Anti-Candida activity and cytotoxicity of a large library of new N-substituted-1,3-thiazolidin-4-one derivatives” (Eur J Med Chem, 2016).
≈ marks a conversion by molar mass, not a printed value.

Test system: Proteus mirabilis
Assay: Antibacterial activity against Proteus mirabilis after 18 to 22 hrs by broth microdilution method
Format: functional
Settings: not given
Summary of the method: (§1)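 Broth microdilution per NCCLS in Mueller-Hinton II broth; isolates subcultured for purity. Compounds dissolved in DMSO, serial dilutions 256 to 0.5 µg/mL; inoculum 10^5/mL. Controls: organism without compound, medium only. Incubation 18 to 22 h at 35 °C. MIC is the lowest concentration giving complete growth inhibition, read by unaided eye.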

SMILES | MIC
O=C1CS/C(=N\N=C2CCCC2)N1Cc1cccc2ccccc12 | > 256 µg/mL
CCC(CC)=N/N=C1\SCC(=O)N1Cc1cccc2ccccc12 | > 256 µg/mL
O=C1CS/C(=N\N=C2CCCCCC2)N1Cc1ccc([N+](=O)[O-])cc1 | > 256 µg/mL
CCC/C(C)=N/N=C1\SCC(=O)N1CN1C(=O)c2ccccc2C1=O | > 256 µg/mL
CCCCC/C(C)=N/N=C1\SCC(=O)N1Cc1cccc2ccccc12 | > 256 µg/mL

Test system: Staphylococcus aureus
Assay: Antibacterial activity against Staphylococcus aureus after 18 to 22 hrs by broth microdilution method
Format: functional
Settings: not given
Summary of the method: as §1

SMILES | MIC
O=C1CS/C(=N\N=C2CCCC2)N1Cc1cccc2ccccc12 | > 256 µg/mL
CCC(CC)=N/N=C1\SCC(=O)N1Cc1cccc2ccccc12 | > 256 µg/mL
O=C1CS/C(=N\N=C2CCCCCC2)N1Cc1ccc([N+](=O)[O-])cc1 | > 256 µg/mL
CCC/C(C)=N/N=C1\SCC(=O)N1CN1C(=O)c2ccccc2C1=O | > 256 µg/mL
CCCCC/C(C)=N/N=C1\SCC(=O)N1Cc1cccc2ccccc12 | > 256 µg/mL

Test system: Candida albicans
Assay: Antifungal activity against Candida albicans clinical isolate after 24 hrs by sabouraud dextrose broth based microdilution method
Format: functional
Settings: not given
Summary of the method: (§2)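 Clinical isolates identified by conventional methods and subcultured for purity. Broth microdilution per NCCLS in Sabouraud dextrose broth; compounds dissolved in DMSO and serially diluted; inoculum 10^3/mL. Controls: fungi without compound, medium only. Incubated 24 h at 37 °C. MIC is the lowest concentration with complete growth inhibition by unaided eye. Values are geometric means over isolates per species.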

SMILES | MIC
O=C1CS/C(=N\N=C2CCCC2)N1Cc1cccc2ccccc12 | 2 µg/mL (≈ 5.93 µM)
CCC(CC)=N/N=C1\SCC(=O)N1Cc1cccc2ccccc12 | 2 µg/mL (≈ 5.89 µM)
O=C1CS/C(=N\N=C2CCCCCC2)N1Cc1ccc([N+](=O)[O-])cc1 | 128 µg/mL (≈ 355 µM)
CCC/C(C)=N/N=C1\SCC(=O)N1CN1C(=O)c2ccccc2C1=O | 2 µg/mL (≈ 5.58 µM)
CCCCC/C(C)=N/N=C1\SCC(=O)N1Cc1cccc2ccccc12 | 4 µg/mL (≈ 10.9 µM)

Test system: Escherichia coli
Assay: Antibacterial activity against Escherichia coli at after 18 to 22 hrs by broth microdilution method
Format: functional
Settings: not given
Summary of the method: as §1

SMILES | MIC
O=C1CS/C(=N\N=C2CCCC2)N1Cc1cccc2ccccc12 | > 256 µg/mL
CCC(CC)=N/N=C1\SCC(=O)N1Cc1cccc2ccccc12 | > 256 µg/mL
O=C1CS/C(=N\N=C2CCCCCC2)N1Cc1ccc([N+](=O)[O-])cc1 | > 256 µg/mL
CCC/C(C)=N/N=C1\SCC(=O)N1CN1C(=O)c2ccccc2C1=O | > 256 µg/mL
CCCCC/C(C)=N/N=C1\SCC(=O)N1Cc1cccc2ccccc12 | > 256 µg/mL

Test system: Nakaseomyces glabratus
Assay: Antifungal activity against Candida glabrata clinical isolate after 24 hrs by sabouraud dextrose broth based microdilution method
Format: functional
Settings: not given
Summary of the method: as §2

SMILES | MIC
O=C1CS/C(=N\N=C2CCCC2)N1Cc1cccc2ccccc12 | 16 µg/mL (≈ 47.4 µM)
CCC(CC)=N/N=C1\SCC(=O)N1Cc1cccc2ccccc12 | 16 µg/mL (≈ 47.1 µM)
O=C1CS/C(=N\N=C2CCCCCC2)N1Cc1ccc([N+](=O)[O-])cc1 | 32 µg/mL (≈ 88.8 µM)
CCC/C(C)=N/N=C1\SCC(=O)N1CN1C(=O)c2ccccc2C1=O | 2 µg/mL (≈ 5.58 µM)
CCCCC/C(C)=N/N=C1\SCC(=O)N1Cc1cccc2ccccc12 | 8 µg/mL (≈ 21.8 µM)

Test system: Enterococcus faecalis
Assay: Antibacterial activity against […] faecalis after 18 to 22 hrs by broth microdilution method
Format: functional
Settings: not given
Summary of the method: as §1

SMILES | MIC
O=C1CS/C(=N\N=C2CCCC2)N1Cc1cccc2ccccc12 | > 256 µg/mL
CCC(CC)=N/N=C1\SCC(=O)N1Cc1cccc2ccccc12 | > 256 µg/mL
O=C1CS/C(=N\N=C2CCCCCC2)N1Cc1ccc([N+](=O)[O-])cc1 | > 256 µg/mL
CCC/C(C)=N/N=C1\SCC(=O)N1CN1C(=O)c2ccccc2C1=O | > 256 µg/mL
CCCCC/C(C)=N/N=C1\SCC(=O)N1Cc1cccc2ccccc12 | > 256 µg/mL

Test system: Candida parapsilosis
Assay: Antifungal activity against Candida parapsilosis clinical isolate after 24 hrs by sabouraud dextrose broth based microdilution method
Format: functional
Settings: Lodderomyces parapsilosis
Summary of the method: as §2

SMILES | MIC
O=C1CS/C(=N\N=C2CCCC2)N1Cc1cccc2ccccc12 | 128 µg/mL (≈ 379 µM)
CCC(CC)=N/N=C1\SCC(=O)N1Cc1cccc2ccccc12 | 16 µg/mL (≈ 47.1 µM)
O=C1CS/C(=N\N=C2CCCCCC2)N1Cc1ccc([N+](=O)[O-])cc1 | 8 µg/mL (≈ 22.2 µM)
CCC/C(C)=N/N=C1\SCC(=O)N1CN1C(=O)c2ccccc2C1=O | 2 µg/mL (≈ 5.58 µM)
CCCCC/C(C)=N/N=C1\SCC(=O)N1Cc1cccc2ccccc12 | 2 µg/mL (≈ 5.44 µM)

Test system: Klebsiella oxytoca
Assay: Antibacterial activity against Klebsiella oxytoca after 18 to 22 hrs by broth microdilution method
Format: functional
Settings: not given
Summary of the method: as §1

SMILES | MIC
O=C1CS/C(=N\N=C2CCCC2)N1Cc1cccc2ccccc12 | > 256 µg/mL
CCC(CC)=N/N=C1\SCC(=O)N1Cc1cccc2ccccc12 | > 256 µg/mL
O=C1CS/C(=N\N=C2CCCCCC2)N1Cc1ccc([N+](=O)[O-])cc1 | > 256 µg/mL
CCC/C(C)=N/N=C1\SCC(=O)N1CN1C(=O)c2ccccc2C1=O | > 256 µg/mL
CCCCC/C(C)=N/N=C1\SCC(=O)N1Cc1cccc2ccccc12 | > 256 µg/mL

Test system: Candida tropicalis
Assay: Antifungal activity against Candida tropicalis clinical isolate after 24 hrs by sabouraud dextrose broth based microdilution method
Format: functional
Settings: not given
Summary of the method: as §2

SMILES | MIC
O=C1CS/C(=N\N=C2CCCC2)N1Cc1cccc2ccccc12 | 8 µg/mL (≈ 23.7 µM)
CCC(CC)=N/N=C1\SCC(=O)N1Cc1cccc2ccccc12 | 2 µg/mL (≈ 5.89 µM)
O=C1CS/C(=N\N=C2CCCCCC2)N1Cc1ccc([N+](=O)[O-])cc1 | 16 µg/mL (≈ 44.4 µM)
CCC/C(C)=N/N=C1\SCC(=O)N1CN1C(=O)c2ccccc2C1=O | 4 µg/mL (≈ 11.2 µM)
CCCCC/C(C)=N/N=C1\SCC(=O)N1Cc1cccc2ccccc12 | 64 µg/mL (≈ 174 µM)

Test system: Enterobacter sp.
Assay: Antibacterial activity against Enterobacter sp. after 18 to 22 hrs by broth microdilution method
Format: functional
Settings: not given
Summary of the method: as §1

SMILES | MIC
O=C1CS/C(=N\N=C2CCCC2)N1Cc1cccc2ccccc12 | > 256 µg/mL
CCC(CC)=N/N=C1\SCC(=O)N1Cc1cccc2ccccc12 | > 256 µg/mL
O=C1CS/C(=N\N=C2CCCCCC2)N1Cc1ccc([N+](=O)[O-])cc1 | > 256 µg/mL
CCC/C(C)=N/N=C1\SCC(=O)N1CN1C(=O)c2ccccc2C1=O | > 256 µg/mL
CCCCC/C(C)=N/N=C1\SCC(=O)N1Cc1cccc2ccccc12 | > 256 µg/mL

Test system: Pichia kudriavzevii
Assay: Antifungal activity against Candida krusei clinical isolate after 24 hrs by sabouraud dextrose broth based microdilution method
Format: functional
Settings: not given
Summary of the method: as §2

SMILES | MIC
O=C1CS/C(=N\N=C2CCCC2)N1Cc1cccc2ccccc12 | 16 µg/mL (≈ 47.4 µM)
CCC(CC)=N/N=C1\SCC(=O)N1Cc1cccc2ccccc12 | 16 µg/mL (≈ 47.1 µM)
O=C1CS/C(=N\N=C2CCCCCC2)N1Cc1ccc([N+](=O)[O-])cc1 | 4 µg/mL (≈ 11.1 µM)
CCC/C(C)=N/N=C1\SCC(=O)N1CN1C(=O)c2ccccc2C1=O | 2 µg/mL (≈ 5.58 µM)
CCCCC/C(C)=N/N=C1\SCC(=O)N1Cc1cccc2ccccc12 | 2 µg/mL (≈ 5.44 µM)

Test system: Staphylococcus haemolyticus
Assay: Antibacterial activity against Staphylococcus haemolyticus after 18 to 22 hrs by broth microdilution method
Format: functional
Settings: not given
Summary of the method: as §1

SMILES | MIC
O=C1CS/C(=N\N=C2CCCC2)N1Cc1cccc2ccccc12 | > 256 µg/mL
CCC(CC)=N/N=C1\SCC(=O)N1Cc1cccc2ccccc12 | > 256 µg/mL
O=C1CS/C(=N\N=C2CCCCCC2)N1Cc1ccc([N+](=O)[O-])cc1 | > 256 µg/mL
CCC/C(C)=N/N=C1\SCC(=O)N1CN1C(=O)c2ccccc2C1=O | > 256 µg/mL
CCCCC/C(C)=N/N=C1\SCC(=O)N1Cc1cccc2ccccc12 | > 256 µg/mL

Test system: Staphylococcus warneri
Assay: Antibacterial activity against Staphylococcus warneri after 18 to 22 hrs by broth microdilution method
Format: functional
Settings: not given
Summary of the method: as §1

SMILES | MIC
O=C1CS/C(=N\N=C2CCCC2)N1Cc1cccc2ccccc12 | > 256 µg/mL
CCC(CC)=N/N=C1\SCC(=O)N1Cc1cccc2ccccc12 | > 256 µg/mL
O=C1CS/C(=N\N=C2CCCCCC2)N1Cc1ccc([N+](=O)[O-])cc1 | > 256 µg/mL
CCC/C(C)=N/N=C1\SCC(=O)N1CN1C(=O)c2ccccc2C1=O | > 256 µg/mL
CCCCC/C(C)=N/N=C1\SCC(=O)N1Cc1cccc2ccccc12 | > 256 µg/mL

Test system: [Candida] sake
Assay: Antifungal activity against Candida sake clinical isolate after 24 hrs by sabouraud dextrose broth based microdilution method
Format: functional
Settings: Fermentozyma sake
Summary of the method: as §2

SMILES | MIC
O=C1CS/C(=N\N=C2CCCC2)N1Cc1cccc2ccccc12 | 256 µg/mL (≈ 759 µM)
CCC(CC)=N/N=C1\SCC(=O)N1Cc1cccc2ccccc12 | 2 µg/mL (≈ 5.89 µM)
O=C1CS/C(=N\N=C2CCCCCC2)N1Cc1ccc([N+](=O)[O-])cc1 | 4 µg/mL (≈ 11.1 µM)
CCC/C(C)=N/N=C1\SCC(=O)N1CN1C(=O)c2ccccc2C1=O | 4 µg/mL (≈ 11.2 µM)
CCCCC/C(C)=N/N=C1\SCC(=O)N1Cc1cccc2ccccc12 | 2 µg/mL (≈ 5.44 µM)
